An excerpt weighted towards active compounds, which were near 11% of everything screened.
M1 antagonist: antagonists of rat M1 muscarinic receptor. CHO-M1 cells, Fluo-4 calcium, ACh EC80 antagonist mode; hits give low values. B-score at 10 µM. P08482. hit rate 3.4% among 64,000;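 active = calcium fluorescence response, raw or row-and-column corrected B-score, differing from the plate sample mean either way at a set confidence level, mostly lower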
D1 allo mod: allosterically modulates the human D1 dopamine receptor; P21728; HEK293 D1, CRE-luciferase, dopamine EC30 potentiation; actives deviate in either direction; B-score at 10 µM; hit rate 5.9% among 58,000; AID 641;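 active = luminescence count or its row- and column-corrected plate score outside the 99.7% band of the plate's sample wells, on either side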
S1P1 ag-PAM: agonists and agonism potentiators of human S1P1 receptor. P21453. S1P1 CRE-bla cells, forskolin, beta-lactamase FRET, potentiator mode; S1P1 agonist co-added at EC20, 2 nM; 100% = saturating reference agonist, 0% = basal. activation, % at 9.5 µM. hit rate 0.57% among 56,000. AID 449;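 active = activation above a cutoff set at the mean activation of all tested compounds plus 3 SD, cut at about 54% in these data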;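 note: forskolin at 4 µM as EC80 and the EC20 agonist is SEW2871; 100% = SEW2871 at its EC100 plus forskolin at EC80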
M1 agonist: activates the M1 muscarinic receptor | CHO-M1 cells, Fluo-4 calcium fluorescence, agonist mode; hits give high values | B-score at 10 µM | AID 626 | hit rate 3% among 64,000;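 active = fluorescence rise, raw or as B-score row- and column-corrected plate score, outside the 99.7% band of its plate's samples, either direction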
S1P3 ag: S1P3 (human) receptor agonism; Q99500; S1P3 NFAT-BLA reporter cells, FRET ratio; relative to 1 µM S1P, basal subtracted; activation, % at 4.5 µM; hit rate 0.1% among 60,000; AID 373;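 active = activation above the screen-wide mean plus 3 SD, cut at about 4.5% in these data, passing the limit was not always enough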
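material = human S1P3 NFAT-BLA reporter CHO cells | schedule = 4 h compound at 37 °C, 2 h substrate at RT | measured by = fluorescent BLA substrate, ex 405 nm, em 460/535 nm ratio | controls = 1 µM S1P reference | replication = primary once, confirmation triplicate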
M1 ag confirm: confirmation of rat M1 muscarinic receptor agonists; shares compounds with M1 agonist; CHO-M1 cells, Fluo-4 calcium fluorescence, agonist mode; actives lie on both sides; fluorescence change (max-min) at 10 µM; hit rate 19% among 1,700;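 active = fluorescence change differs from the solvent-only DMSO control mean at a set confidence level in both duplicate runs; inconclusive = differs from solvent-only control mean in just one of two runs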;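 note: an EC20 dose of acetylcholine follows compound addition during the same imaging run; raw fluorescence intensity difference in instrument units with no normalization to controls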
M4 agonist ctr: counter-screen for M1 agonists: activity at rat M4 receptor; AID 1741; fluorescence change (max-min) at 10 µM; hit rate 9% among 1,700; shares compounds with M1 agonist; CHO M4/Gqi5 cells, Fluo-4 calcium fluorescence, agonist mode; actives lie on both sides;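 active = fluorescence change differing from the plate's solvent-only control wells at 99.7% confidence in both duplicates, whether higher or lower; inconclusive = differs from solvent controls in only one of two duplicates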
Target sequence (P08485 whole entry, looked up): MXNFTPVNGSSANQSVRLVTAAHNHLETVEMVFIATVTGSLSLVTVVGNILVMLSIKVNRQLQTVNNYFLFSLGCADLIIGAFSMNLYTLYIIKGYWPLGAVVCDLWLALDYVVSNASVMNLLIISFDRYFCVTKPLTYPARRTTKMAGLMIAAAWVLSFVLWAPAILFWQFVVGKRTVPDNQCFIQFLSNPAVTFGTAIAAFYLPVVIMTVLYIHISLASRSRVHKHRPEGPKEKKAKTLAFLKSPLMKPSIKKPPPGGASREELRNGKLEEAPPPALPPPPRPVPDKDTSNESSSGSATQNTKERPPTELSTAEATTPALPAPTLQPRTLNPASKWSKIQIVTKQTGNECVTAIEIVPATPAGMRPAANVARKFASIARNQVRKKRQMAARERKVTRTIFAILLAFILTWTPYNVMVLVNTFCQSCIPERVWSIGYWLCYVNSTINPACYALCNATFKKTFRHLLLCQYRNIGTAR
Starred values were filed as active, the others as inactive; ? = inconclusive; / = not tested or not shown.

SMILES	M1 antagonist	D1 allo mod	S1P1 ag-PAM	M1 agonist	S1P3 ag	M1 ag confirm	M4 agonist ctr
COc1ccccc1NC(=O)Cc1nn(C)c(=O)c2ccccc12	-0.85	-0.56	23	2.7*	-1	0.79	?
CCn1c(C)nc2cc(S(=O)(=O)C(F)(F)C(F)C(F)(F)F)ccc21 (stereo not given)	-1.9	-0.8	42	4.7*	-2	-7.4	?
Cc1ccc(S(=O)(=O)NCC2CCC(C(=O)NCCCN3CCOCC3)CC2)cc1 (stereo not given)	-0.99	-0.59	-14	0.49	0	/	/
COC(=O)CSc1nnc(CNC(=O)c2ccco2)n1-c1ccc(F)cc1	-0.13	-0.07	-10	4.4*	-1	-12	?
CC(=O)c1sc(NC(=O)C=C(C)C)nc1C	-0.17	0.12	/	-2.2*	-1	-25*	-58
CCN=C(NCC)SC1CC(=O)N(c2cccc(OCC)c2)C1=O (stereo not given)	-2.6*	-0.91	-19	14*	0	-3.6	-22
O=C(Nc1cccnc1)c1cccc(S(=O)(=O)N2CCOCC2)c1	0.15	-0.027	/	0.022	0	/	/
COc1cccc(C2C=C(c3ccc(Br)s3)Nc3ncnn32)c1OC (stereo not given)	-0.96	-0.68	3	18*	0	170*	156*
CCCC(OC(=O)CC1Sc2ccccc2NC1=O)C(=O)NCc1ccco1 (stereo not given)	1.2	/	/	2.5*	/	-19	-31
CC(=O)Nc1ccc(S(=O)(=O)Nc2nc3ccccc3nc2Sc2nncn2C)cc1	0.3	0.33	/	43*	/	55*	12
COc1ccc(-n2c(NC(=O)c3ccco3)c(C#N)c3nc4ccccc4nc32)cc1	-0.016	0.7	-31	27*	4	23	31
Cc1ccc(S(=O)(=O)N2CCOCC2)cc1C(=O)Nc1ccc(-c2cn3ccsc3n2)cc1	-0.0062	-3.6	0	3.3*	2	-8.1	?
O=C(NCCc1ccccn1)C1CC(=O)N(Cc2ccccc2Cl)C1 (stereo not given)	-0.18	0.36	-3	0.11	0	/	/
NS(=O)(=O)c1ccc(CCNc2ncnc3sccc23)cc1	0.47	-1.9	21	3.1*	-2	0.13	-15
CCCCn1c(NC(=O)c2ccccc2Cl)c(C#N)c2nc3ccccc3nc21	-1.6	-0.74	-37	20*	1	59*	46
COc1ccc2c(c1OC)C(=O)N1c3ccccc3C(=O)N(c3ccccc3)C21 (stereo not given)	-1.3	/	-5	13*	-5	?	-37
Cc1c(C(=O)N2CCc3ccccc3C2)sc2nc(-c3ccccc3)cn12	-0.5	0.39	-12	2.4*	0	-16	?
CN(C)CCNC(=O)C12CC3(C)CC(C)(CC(C)(C3)C1)C2	-0.94	/	11	3.3*	-4	?	-70
CCOC(=O)N1CCC(n2c(SCC(=O)NCCC3=CCCCC3)nc3ccccc3c2=O)CC1	-0.37	/	/	0.48	/	/	/
COc1ccc2nc(N3CCC(O)CC3)c(C#N)cc2c1	-0.29	1.3	-6	55*	-1	198*	166*
Cc1nnc(NC(=O)C2CCCN(S(=O)(=O)c3ccccc3C(F)(F)F)C2)s1 (stereo not given)	0.17	1.2	-7	16*	-1	-30	-44
CC(C)C(=O)Nc1cccc(C(=O)NCc2ccc3c(c2)OCO3)c1	0.24	-0.65	7	0.38	-1	/	/
CCOC(=O)c1ccc(NC(=O)CSc2nnc(Cn3c(=O)sc4ccccc43)n2C)cc1	0.19	/	3	2.3*	0	3.5	-7
COc1ccc(-c2nc(CS(=O)CC(=O)NCc3ccc(Cl)cc3)c(C)o2)cc1 (stereo not given)	-0.32	-0.24	-5	1	0	/	/
Cc1cc(C(=O)CSc2nc3ccccc3c(=O)n2C)c(C)n1Cc1ccc2c(c1)OCO2	-0.28	-2.9	62*	5.7*	0	-19	-1.2
SMILES	M1 antagonist	D1 allo mod	S1P1 ag-PAM	M1 agonist	S1P3 ag	M1 ag confirm	M4 agonist ctr
Cc1nc2sccn2c1-c1csc(NCc2ccccc2)n1	-1.6	-1.7	113*	8.3*	-1	-10	?
Cn1c(NC(=O)C(C)(C)Oc2ccc(Cl)cc2)cc(=O)n(C)c1=O	-0.032	0.00019	-23	-0.45	-2	/	/
COc1cc(C(=S)N2CCCC2)ccc1O	0.21	/	-13	-0.91	0	/	/
Cc1cc(Oc2ccc(-c3ccccc3)cc2)nc(N2CCOCC2)n1	0.24	0.6	-6	-0.81	0	/	/
C=CCNC(=O)CC(C)C(CCCCC)C(=O)O (stereo not given)	0.012	0.063	7	-0.8	0	/	/
COc1ccc(CCNc2oc(COc3ccc(Br)cc3)nc2C#N)cc1OC	-0.38	/	/	4.9*	/	-24*	-72*
O=C(Nc1ccc(O)cc1)c1cc2n(n1)C(C(F)(F)F)CC(c1ccco1)N2 (stereo not given)	0.38	-0.023	100*	-2.3*	0	-10	-52
C=CCOc1nc2c(c(=O)n(C)c(=O)n2C)n1Cc1ccccc1Cl	-0.013	/	-2	0.79	-2	/	/
COc1cccc(OC)c1OCCCCCc1c(C)n[nH]c1C	-0.087	-0.63	24	3*	0	-17	-44
Cn1nc(CC(=O)Nc2ccc3c(c2)OCCO3)c2ccccc2c1=O	-1.6	-2.5	92*	4.5*	-1	-0.85	-2.7
CN(C)c1ccc(C2CC(=O)NC3=C2C(=O)CC(C)(C)C3)cc1 (stereo not given)	-0.042	/	-6	0.25	1	/	/
CCN(CC)C(=O)CSc1nnc([C@H](CCSC)NC(=O)OC(C)(C)C)o1	0.16	-0.03	-4	-0.57	0	/	/
C=CCn1c(SCC(=O)/C(C#N)=C(\C)N)nnc1C1CCCCC1	0.59	-1.2	-3	0.06	0	/	/
CC(C)(C)OC(=O)N[C@@H](Cc1ccccc1)c1nnc(S(=O)(=O)Cc2ccccc2)o1	-0.6	-0.5	86*	21*	0	-15	-41
O=C(CCN1CCN(c2ccccc2F)CC1)Nc1ccccc1F	-0.51	2.9	-24	-0.21	-1	/	/
CCCCn1c(SCC(=O)N2CCOCC2)nnc1-c1cccs1	0.16	1.9	5	0.59	-1	/	/
CCNc1nc2c(c(=O)[nH]c(=O)n2C)n1CC(C)C	-0.6	1.8	-10	0.28	-1	/	/
COc1ccc(S(=O)(=O)Cc2ccc(C(=O)N3CCN(c4cccc(C)c4)C(C)C3)o2)cc1 (stereo not given)	-1.4	-1.7	10	3.4*	0	?	-35
Cc1cc(C)c2cc3c(ccn3C3OC[C@H](O)[C@H](O)[C@H]3O)cc2n1 (stereo not given in full)	-0.62	-0.042	-8	36*	-1	201*	156

From PubChem
